≈ marks a conversion by molar mass, not a printed value.
Tests used:
[1] = Solubility of the compound in phosphate buffered saline with 50% DMSO measured after 18 hrs by UV-vis spectroscopic method; type: physicochemical
In short: (§1)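 Saturated suspensions prepared at 100 µM in water, 100 µM in PBS, 200 µM in PBS + 10% DMSO and 10 mM in PBS + 50% DMSO. Held 18 h at 25°C, passed through a 0.2 µm filter, then quantified by UV-Vis absorbance at 312 nm using the calculated extinction coefficient.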

Cytochrome P450 2C19 = Cytochrome P450 2C19 (Homo sapiens, UniProt P33261); test: Inhibition of human CYP2C19 expressed in baculovirus-infected insect cells using Luciferin-H EGE as substrate in presence of NADPH by P450-Glo luminescence assay; type: ADME
Cytochrome P450 2C19, sequence (P33261 whole entry): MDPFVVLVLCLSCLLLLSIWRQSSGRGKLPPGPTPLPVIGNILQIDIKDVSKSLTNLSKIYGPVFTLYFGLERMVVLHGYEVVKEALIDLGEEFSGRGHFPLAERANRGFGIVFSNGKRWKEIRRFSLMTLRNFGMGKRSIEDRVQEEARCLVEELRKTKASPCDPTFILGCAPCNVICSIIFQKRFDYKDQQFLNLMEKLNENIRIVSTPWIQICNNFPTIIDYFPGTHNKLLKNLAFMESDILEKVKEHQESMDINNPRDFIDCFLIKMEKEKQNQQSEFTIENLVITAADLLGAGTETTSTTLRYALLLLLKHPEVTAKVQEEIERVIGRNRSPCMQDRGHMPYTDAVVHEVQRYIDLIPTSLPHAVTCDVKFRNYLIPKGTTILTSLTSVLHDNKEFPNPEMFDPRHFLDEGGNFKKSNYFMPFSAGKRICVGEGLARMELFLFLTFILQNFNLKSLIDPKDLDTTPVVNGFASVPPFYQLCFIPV
In short: (§2)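 CYP enzymes as microsomal preparations from baculovirus-infected insect cells, run on the P450-Glo luminogenic substrate platform. A fall in light output indicates inhibition.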

CYP2C9 = CYP2C9 (Homo sapiens, UniProt P11712); test: Inhibition of human CYP2C9 expressed in baculovirus-infected insect cells at 10 uM using Luciferin-H as substrate in presence of NADPH by P450-Glo luminescence assay relative to control; settings: probe Luciferin-H
CYP2C9, sequence (P11712 whole entry): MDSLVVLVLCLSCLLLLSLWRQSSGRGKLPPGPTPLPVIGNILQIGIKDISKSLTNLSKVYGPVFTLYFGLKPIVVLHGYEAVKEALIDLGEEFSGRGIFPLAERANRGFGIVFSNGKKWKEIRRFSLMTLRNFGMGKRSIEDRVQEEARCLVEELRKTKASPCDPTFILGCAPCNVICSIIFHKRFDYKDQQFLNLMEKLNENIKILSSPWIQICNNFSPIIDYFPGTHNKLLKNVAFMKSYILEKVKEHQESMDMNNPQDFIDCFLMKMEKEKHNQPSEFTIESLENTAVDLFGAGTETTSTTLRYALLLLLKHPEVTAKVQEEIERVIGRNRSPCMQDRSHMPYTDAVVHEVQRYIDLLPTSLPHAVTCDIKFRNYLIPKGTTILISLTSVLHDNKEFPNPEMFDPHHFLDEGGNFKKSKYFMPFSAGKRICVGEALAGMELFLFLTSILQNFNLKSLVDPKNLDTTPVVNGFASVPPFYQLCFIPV

[2] = Mitochondrial toxicity in human 786-O cells by mitotracker red chloromethyl-Xrosamine staining based-uptake method; type: cell-based, 786-0
In short: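 786-O renal carcinoma cells kept in RPMI-1640 with 2 mM glutamine, 10% v/v FCS, streptomycin 100 µg/ml and penicillin G 100 U/ml. Mitochondrial toxicity monitored by MitoTracker Red CMXRos uptake with high-content imaging.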

[3] = Lipophilicity, log P of the compound; type: physicochemical; settings: octanol/water
[4] = Drug uptake in BALB/c mouse plasma at 20 mg/kg, po as cyclodextrin/PEG400 formulation measured after 3 hrs by LC-MS method; type: ADME, organism-based
In short: (§3)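 BALB/c mice dosed either free (8% DMSO; 1 mg/kg IV or 20 mg/kg oral), or 20 mg/kg oral in 50% w/v hydroxypropyl-β-cyclodextrin, or 20 mg/kg oral in 25% cyclodextrins plus 50% PEG 400. Serial submandibular blood samples stored at -20°C. Plasma measured by isocratic LC-MS (acetonitrile:water 80:20, 0.2 ml/min), quantifier transition m/z 315.0>161.0.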

[5] = Drug uptake in BALB/c mouse plasma at 1 mg/kg, iv measured after 60 mins by LC-MS method; type: ADME, organism-based; in short: as §3
[6] = Cytotoxicity against human […] cells assessed as cell growth at 10 uM by Cell titer-Glo assay relative to control; type: cell-based; settings: WI-38 cells, read-out: Activity
In short: (§4)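 A549 and WI-38 cells grown in DMEM with 10% v/v FCS, streptomycin 100 µg/ml and penicillin G 100 U/ml. Cell number read as cellular ATP by CellTiter-Glo luminescence. Growth 60–100% scored non-cytotoxic, 0–60% cytostatic, below 0 cytotoxic.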

[7] = Drug uptake in BALB/c mouse plasma at 20 mg/kg, po as 50% cyclodextrin formulation measured after 0.5 hrs by LC-MS method; type: ADME, organism-based; in short: as §3
[8] = Drug uptake in BALB/c mouse plasma at 20 mg/kg, po measured after 0.25 hrs by LC-MS method; type: ADME, organism-based; in short: as §3
Aurora kinase B = Aurora kinase B (Homo sapiens, UniProt Q96GD4); test: Inhibition of N-terminal-GST-tagged recombinant full length human Aurora B expressed in baculovirus infected Sf9 cells at 10 uM using native Swine Myelin Basic Protein as substrate measured after 60 mins by ADP-Glo assay relative to control; settings: probe native Swine Myelin Basic Protein
Aurora kinase B, sequence (Q96GD4 whole entry): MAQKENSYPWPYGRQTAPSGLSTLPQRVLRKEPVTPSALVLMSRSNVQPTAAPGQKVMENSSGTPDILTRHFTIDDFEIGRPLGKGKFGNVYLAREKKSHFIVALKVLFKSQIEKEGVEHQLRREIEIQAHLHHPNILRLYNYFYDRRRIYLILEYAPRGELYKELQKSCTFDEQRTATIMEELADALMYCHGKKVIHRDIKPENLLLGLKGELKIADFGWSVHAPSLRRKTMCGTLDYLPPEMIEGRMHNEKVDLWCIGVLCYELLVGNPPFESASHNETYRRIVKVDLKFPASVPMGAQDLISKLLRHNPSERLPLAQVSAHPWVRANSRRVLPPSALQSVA
In short: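 Aurora B kinase activity measured by ADP-Glo, which detects ADP formed through a coupled luciferase luminescence read-out.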

[9] = Cytotoxicity against human A549 cells assessed as cell growth by Cell titer-Glo assay; type: cell-based; in short: as §4
[10] = Cytotoxicity against human A549 cells assessed as cell growth at 10 uM by Cell titer-Glo assay relative to control; type: cell-based; settings: read-out: Activity; in short: as §4
[11] = Drug uptake in BALB/c mouse plasma at 20 mg/kg, po as 50% cyclodextrin formulation measured after 0.25 hrs by LC-MS method; type: ADME, organism-based; in short: as §3
[12] = Solubility of the compound in water measured after 18 hrs by UV-vis spectroscopic method; type: physicochemical; in short: as §1
CYP2D6 = CYP2D6 (Homo sapiens, UniProt P10635); test: Inhibition of human CYP2D6 expressed in baculovirus-infected insect cells at 10 uM using Luciferin-ME EGE as substrate in presence of NADPH by P450-Glo luminescence assay relative to control; type: ADME; settings: probe Luciferin-ME EGE; in short: as §2
CYP2D6, sequence (P10635 whole entry): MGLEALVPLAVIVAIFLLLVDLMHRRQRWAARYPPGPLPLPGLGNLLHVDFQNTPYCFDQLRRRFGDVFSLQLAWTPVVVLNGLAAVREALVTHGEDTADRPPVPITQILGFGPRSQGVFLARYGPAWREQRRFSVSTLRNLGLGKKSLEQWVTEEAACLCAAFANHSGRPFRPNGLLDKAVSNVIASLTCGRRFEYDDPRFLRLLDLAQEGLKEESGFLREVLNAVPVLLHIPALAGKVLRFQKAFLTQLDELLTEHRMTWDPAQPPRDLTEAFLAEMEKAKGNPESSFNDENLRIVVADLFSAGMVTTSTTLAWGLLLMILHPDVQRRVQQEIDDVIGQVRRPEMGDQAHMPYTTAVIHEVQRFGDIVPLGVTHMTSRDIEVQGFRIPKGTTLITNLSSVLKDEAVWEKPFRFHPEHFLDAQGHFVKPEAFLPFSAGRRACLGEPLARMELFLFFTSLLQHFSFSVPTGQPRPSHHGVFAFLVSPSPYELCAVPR

[13] = Solubility of the compound in phosphate buffered saline with 10% DMSO measured after 18 hrs by UV-vis spectroscopic method; type: physicochemical; in short: as §1
[14] = Cytotoxicity against human THP1 cells by MTT assay; type: cell-based; settings: THP-1 cells
In short: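 THP-1 cells differentiated to macrophages with PMA, viability read by colorimetric MTT. CC50 and NOAEL are the arithmetic mean of at least two independent determinations, each run in triplicate.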

[15] = Drug uptake in BALB/c mouse plasma at 20 mg/kg, po as 50% cyclodextrin formulation measured after 1 hr by LC-MS method; type: ADME, organism-based; in short: as §3
[16] = Drug uptake in BALB/c mouse plasma at 1 mg/kg, iv measured after 45 mins by LC-MS method; type: ADME, organism-based; in short: as §3
Cytochrome P450 2D6 = Cytochrome P450 2D6 (Homo sapiens, UniProt P10635); test: Inhibition of human CYP2D6 expressed in baculovirus-infected insect cells using Luciferin-ME EGE as substrate in presence of NADPH by P450-Glo luminescence assay; type: ADME; in short: as §2
Cytochrome P450 2D6, sequence (P10635 whole entry): as above

[17] = system: Trypanosoma brucei brucei; test: Anti-parasitic activity against bloodstream form of Trypanosoma brucei brucei Lister 427 after 72 hrs by resazurin-based assay; type: functional; settings: Lister 427, 72 h
In short: (§5)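 Bloodstream-form T. brucei, modified resazurin-based viability assay. EC50 is the arithmetic mean of at least two independent determinations, each run in triplicate.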

[18] = Drug uptake in BALB/c mouse plasma at 20 mg/kg, po as 50% cyclodextrin formulation measured after 3 hrs by LC-MS method; type: ADME, organism-based; in short: as §3
[19] = system: Trypanosoma brucei brucei; test: Anti-parasitic activity against bloodstream form of Trypanosoma brucei brucei Lister 427 at 10 uM after 72 hrs by resazurin-based assay relative to control; type: functional; settings: Lister 427, 72 h; in short: as §5
[20] = Drug uptake in BALB/c mouse plasma at 20 mg/kg, po measured after 0.5 hrs by LC-MS method; type: ADME, organism-based; in short: as §3
[21] = Half-life in BALB/c mouse at 20 mg/kg, po as cyclodextrin formulation by LC-MS method; type: ADME, organism-based; settings: in vivo; in short: as §3
[22] = Half-life in BALB/c mouse at 20 mg/kg, po by LC-MS method; type: ADME, organism-based; settings: in vivo; in short: as §3
[23] = Drug uptake in BALB/c mouse plasma at 20 mg/kg, po measured after 1 hr by LC-MS method; type: ADME, organism-based; in short: as §3
Trypanosoma cruzi = test: Anti-parasitic activity against Trypanosoma cruzi Y promastigotes infected in HG39 cells at 10 uM by qPCR analysis relative to control; type: functional, cell-based; settings: in the assay text read “trypomastigotes” for “promastigotes”
In short: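 Confluent HG39 cells (3 x 10^6 per well) infected at a 1:1 ratio with blood-derived T. cruzi Y strain trypomastigotes. Growth inhibition was read as parasite gDNA by TaqMan probe-based quantitative real-time PCR.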

Question: Which solubility at 18 h [1] does the source give for `COc1cccc(/C=C/C(=O)c2cc(OC)c(OC)cc2O)c1` here?
Answer: Its solubility at 18 h is 600 µM (≈ 189 µg/mL).

Question: And the IC50 (Cytochrome P450 2C19)?
Answer: Its IC50 is 7.7 µM.

Question: And the inhibition at 10 µM (CYP2C9)?
Answer: Its inhibition at 10 µM is 19%.

Question: And the IC50 [2]?
Answer: Its IC50 is 14.5 µM.

Question: And the logP [3]?
Answer: Its logP is 3.59.

Question: What about the concentration at 3 h [4] of the same compound?
Answer: The concentration at 3 h was 6 nM.

Question: And the concentration at 1 h [5]?
Answer: Its concentration at 1 h is 21 nM.

Question: What about the viability at 10 µM [6] of the same compound?
Answer: The viability at 10 µM was 96.1%.

Question: And the concentration at 0.5 h [7]?
Answer: The concentration at 0.5 h was 563 nM.

Question: What about the concentration at 0.25 h [8] of the same compound?
Answer: Its concentration at 0.25 h is 270 nM.

Question: And the inhibition at 1 h, 10 µM (Aurora kinase B)?
Answer: The inhibition at 1 h, 10 µM was -6.8%.

Question: What about the GI50 [9] of the same compound?
Answer: Its GI50 is 12.4 µM.

Question: What about the viability at 10 µM [10] of the same compound?
Answer: Its viability at 10 µM is 95.5%.

Question: And the concentration at 0.25 h [11]?
Answer: The concentration at 0.25 h was 1100 nM.

Question: What about the solubility at 18 h [12] of the same compound?
Answer: The solubility at 18 h was 0.91 µM (≈ 0.286 µg/mL).

Question: What about the inhibition at 10 µM (CYP2D6) of the same compound?
Answer: The inhibition at 10 µM was 58.8%.

Question: What about the solubility at 18 h [13] of the same compound?
Answer: Its solubility at 18 h is 11.4 µM (≈ 3.59 µg/mL).

Question: What about the CC50 [14] of the same compound?
Answer: Its CC50 is 51 µM.

Question: And the concentration at 1 h [15]?
Answer: The concentration at 1 h was 69 nM.

Question: What about the concentration at 0.75 h [16] of the same compound?
Answer: The concentration at 0.75 h was 23 nM.

Question: And the IC50 (Cytochrome P450 2D6)?
Answer: The IC50 was 6.8 µM.

Question: And the EC50 [17]?
Answer: The EC50 was 4.2 µM.

Question: And the concentration at 3 h [18]?
Answer: Its concentration at 3 h is 10 nM.

Question: What about the inhibition at 10 µM [19] of the same compound?
Answer: The inhibition at 10 µM was 100%.

Question: And the concentration at 0.5 h [20]?
Answer: The concentration at 0.5 h was 49 nM.

Question: What about the half-life [21] of the same compound?
Answer: Its half-life is 36.7 min.

Question: And the half-life [22]?
Answer: Its half-life is 12.6 min.

Question: What about the concentration at 1 h [23] of the same compound?
Answer: Its concentration at 1 h is 9 nM.

Question: What about the inhibition at 10 µM (Trypanosoma cruzi) of the same compound?
Answer: The inhibition at 10 µM was 46%.

Reference: ChEMBL document CHEMBL3997782, “Methoxylated 2'-hydroxychalcones as antiparasitic hit compounds” (Eur J Med Chem, 2017)
